ChEMBL document CHEMBL4715933, “Identification of Potent Reverse Indazole Inhibitors for HPK1” (ACS Med Chem Lett, 2021)

Columns and labels:
[1] = target: T1, Mitogen-activated protein kinase kinase kinase kinase 1 (Homo sapiens, UniProt Q92918); assay: Displacement of Tracer 222 from N-terminal GST-tagged human recombinant HPK1 (1 to 346 residues ) expressed in baculovirus-infected Sf9 cells incubated for 1 hr by HTRF lanthascreen binding assay
Procedure, shortened: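 Binding (tracer-displacement) format run with tracer at a concentration approximately equal to its Kd; IC50 derived from displacement.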
Target sequence in this assay (Q92918 whole entry, the tested form may be a part): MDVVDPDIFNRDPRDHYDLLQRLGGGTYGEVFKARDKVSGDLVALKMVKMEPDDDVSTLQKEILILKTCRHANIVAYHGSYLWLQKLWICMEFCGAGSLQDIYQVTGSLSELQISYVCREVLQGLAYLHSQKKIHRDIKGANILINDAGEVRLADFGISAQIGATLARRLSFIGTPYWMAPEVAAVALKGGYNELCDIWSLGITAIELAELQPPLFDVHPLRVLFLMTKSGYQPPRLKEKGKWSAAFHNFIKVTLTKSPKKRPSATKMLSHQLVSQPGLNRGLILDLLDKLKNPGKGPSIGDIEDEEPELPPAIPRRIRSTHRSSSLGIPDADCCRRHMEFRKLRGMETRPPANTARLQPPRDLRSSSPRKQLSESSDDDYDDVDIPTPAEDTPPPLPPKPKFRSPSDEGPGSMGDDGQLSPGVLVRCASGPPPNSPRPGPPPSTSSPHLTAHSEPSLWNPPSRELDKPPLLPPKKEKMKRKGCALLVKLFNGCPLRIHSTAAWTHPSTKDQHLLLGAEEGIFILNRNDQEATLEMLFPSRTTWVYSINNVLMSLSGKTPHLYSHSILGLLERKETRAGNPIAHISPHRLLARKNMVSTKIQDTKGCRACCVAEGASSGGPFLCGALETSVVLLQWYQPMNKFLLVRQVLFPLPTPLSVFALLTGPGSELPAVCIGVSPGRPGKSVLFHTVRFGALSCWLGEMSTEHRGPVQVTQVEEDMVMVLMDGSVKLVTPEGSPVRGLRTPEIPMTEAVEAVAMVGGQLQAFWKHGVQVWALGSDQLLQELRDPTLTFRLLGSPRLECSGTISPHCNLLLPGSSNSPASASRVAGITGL

[2] = Mean residence time in Wistar Han rat at 0.1 mg/kg, iv; format: ADME, organism-based; details: in vivo
Procedure, shortened: (§1)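 Male Wistar Han rats dosed intravenously at 0.1 mg/kg, given as a solution in DMSO/PEG400/H2O. Plasma PK parameters derived: total plasma clearance, volume of distribution, mean residence time and half-life. Unbound clearance accounts for plasma protein binding.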

[3] = species on record: Homo sapiens; assay: Selectivity ratio of IC50 for JAK2 (unknown origin) by ATP competitive binding assay to IC50 for N-terminal GST-tagged human recombinant HPK1 (1 to 346 residues ) expressed in baculovirus-infected Sf9 cells by HTRF lanthascreen binding assay
Procedure, shortened: (§2)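 Ratio of off-target kinase IC50 (JAK1, JAK2 or CDK2) to HPK1 IC50. The off-target kinase assays were run at ATP approximately equal to Km(ATP). HPK1 IC50 came from the tracer-displacement assay with tracer at approximately Kd(tracer).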

[4] = species on record: Homo sapiens; assay: Selectivity ratio of IC50 for JAK1 (unknown origin) by ATP competitive binding assay to IC50 for N-terminal GST-tagged human recombinant HPK1 (1 to 346 residues ) expressed in baculovirus-infected Sf9 cells by HTRF lanthascreen binding assay; procedure, shortened: as §2
[5] = Volume of distribution in Wistar Han rat at 0.1 mg/kg, iv; format: ADME, organism-based; details: in vivo; procedure, shortened: as §1
[6] = Total Plasma clearance in Wistar Han rat at 0.1 mg/kg, iv; format: ADME, organism-based; procedure, shortened: as §1
[7] = species on record: Homo sapiens; assay: Selectivity ratio of IC50 for CDK2 (unknown origin) by ATP competitive binding assay to IC50 for N-terminal GST-tagged human recombinant HPK1 (1 to 346 residues ) expressed in baculovirus-infected Sf9 cells by HTRF lanthascreen binding assay; procedure, shortened: as §2
[8] = Total Plasma clearance in Wistar Han rat at 0.5 mg/kg, iv or 0.5 mg/kg, po; format: ADME, organism-based
Procedure, shortened: (§3)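 Male Wistar Han rats given 0.5 mg/kg intravenously and 0.5 mg/kg orally, both as solutions in DMSO/PEG400/H2O. Plasma clearance, volume of distribution, half-life and oral bioavailability determined. Unbound parameters correct for plasma protein binding.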

[9] = Oral bioavailability in Wistar Han rat at 0.5 mg/kg; format: ADME, organism-based; details: in vivo; procedure, shortened: as §3
[10] = Unbound clearance in Wistar Han rat at 0.5 mg/kg, iv or 0.5 mg/kg, po; format: ADME, organism-based; details: in vivo; procedure, shortened: as §3
[11] = Apparent permeability of compound in dog MDCKII cells; format: ADME, cell-based, Canis lupus familiaris, MDCK-II; details: MDCK
[12] = target: T1, Mitogen-activated protein kinase kinase kinase kinase 1; assay: Inhibition of HPK1 in human PBMC assessed as unbound concentration required for inhibition of SLP76 phosphorylation by ELISA corrected to binding to 10% FBS
Procedure, shortened: (§4)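 Target-engagement assay in human peripheral blood mononuclear cells with ELISA readout of SLP76 phosphorylation. Total-cell IC50 reported. Unbound IC50 obtained by correcting for compound binding to the 10% FBS present in the assay medium.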
Target sequence in this assay (Q92918 whole entry, looked up, the tested form may be a part): as the sequence (Q92918 whole entry, the tested form may be a part) above

[13] = Half life in Wistar Han rat at 0.5 mg/kg, iv or 0.5 mg/kg, po; format: ADME, organism-based; details: in vivo; procedure, shortened: as §3
[14] = Volume of distribution in Wistar Han rat at 0.5 mg/kg, iv or 0.5 mg/kg, po; format: ADME, organism-based; details: in vivo; procedure, shortened: as §3
[15] = Unbound volume of distribution in Wistar Han rat at 0.5 mg/kg, iv or 0.5 mg/kg, po; format: ADME, organism-based; details: in vivo; procedure, shortened: as §3
[16] = target: T1, Mitogen-activated protein kinase kinase kinase kinase 1; assay: Inhibition of HPK1 in human PBMC assessed as inhibition of SLP76 phosphorylation by ELISA; procedure, shortened: as §4
Target sequence in this assay (Q92918 whole entry, the tested form may be a part): as above

[17] = Half life in Wistar Han rat at 0.1 mg/kg, iv; format: ADME, organism-based; details: in vivo; procedure, shortened: as §1
[18] = Unbound clearance in Wistar Han rat at 0.1 mg/kg, iv; format: ADME, organism-based; details: in vivo; procedure, shortened: as §1
[19] = Mean residence time in Wistar Han rat at 2 mg/kg, iv; format: ADME, organism-based; details: in vivo
Procedure, shortened: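 Male Wistar Han rats received a single intravenous dose of 2 mg/kg, formulated as a solution in 30% captisol/70% water. Mean residence time derived from plasma concentration–time data.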

| SMILES | IC50 [1] [nM] | Ratio IC50 [3] | Ratio IC50 [4] | Ratio IC50 [7] | further results |
| --- | --- | --- | --- | --- | --- |
| COc1cccc(F)c1-c1cc2c(cn1)cnn2-c1ccc(N2CCN(C)CC2)cn1 | 31 | 61 | 95 | 77 | – |
| CN1CCN(c2ccc(-n3ncc4cnc(-c5ccccc5)cc43)cc2)CC1 | 826 | 12 | 12 | – | – |
| COc1cccc(-n2ncc3cnc(-c4c(F)cccc4OC)cc32)n1 | 103 | 21 | 97 | 5 | – |
| CNC1CCc2c1ccc(F)c2-c1cc2c(cn1)cnn2-c1ccc(N2CCN(C)CC2)cc1 (racemic) | 193 | 52 | 52 | 52 | – |
| CCOc1cccc(F)c1-c1cc2c(cn1)cnn2-c1ccc(N2CCN(C)CC2)cc1 | 557 | 18 | 18 | 18 | – |
| COc1cccc(F)c1-c1cc2c(cn1)cnn2-c1ccc(N2CCOCC2)cc1 | 101 | 99 | 99 | – | – |
| COc1cccc(F)c1-c1cc2c(cn1)cnn2-c1cccc(N)n1 | 518 | – | – | – | – |
| COc1ccncc1-c1cc2c(cn1)cnn2-c1ccc(N2CCN(C)CC2)cc1 | 120 | 83 | 83 | 4 | – |
| COc1cccc(F)c1-c1cc2c(cn1)cnn2-c1cccc(N2CC(N)C2)n1 | 32 | 24 | 59 | 10 | – |
| Cc1cccc(F)c1-c1ccc2cnn(-c3ccc(N4CCN(C)CC4)cc3)c2c1 | 1470 | – | – | – | – |
| COc1cccc(F)c1-c1cc2c(cn1)cnn2-c1ccnc(N2CCN(C)CC2)c1 | 60 | 61 | 167 | 167 | – |
| Cc1cccc(F)c1-c1cc2c(cn1)cnn2-c1ccc(N2CCN(C)CC2)cc1 | 121 | 83 | 83 | 83 | – |
| Cc1ccccc1-c1cc2c(cn1)cnn2-c1ccc(N2CCN(C)CC2)cc1 | 410 | 24 | 24 | – | – |
| COc1cccc(F)c1-c1cc2c(cn1)cnn2-c1cccc(N2CCCC2)n1 | 109 | – | – | – | – |
| COc1cccc(F)c1-c1cc2c(cn1)cnn2-c1cccc(N2CCCCC2)n1 | 40 | 26 | 252 | 43 | – |
| Cc1cccc(C)c1-c1cc2c(cn1)cnn2-c1ccc(N2CCN(C)CC2)cc1 | 284 | 35 | 35 | 35 | – |
| COC(=O)N1CCN(c2cccc(-n3ncc4cnc(-c5c(F)cccc5OC)cc43)n2)CC1 | 32 | 5 | 65 | 11 | – |
| COc1cccc(F)c1-c1cc2c(cn1)cnn2-c1cccc(N2CCN(C)CC2)c1 | 408 | 25 | 25 | – | – |
| COc1cccc(F)c1-c1cc2c(cn1)cnn2-c1ccc(N2CCN(C)CC2)cc1 | 89 | 112 | 112 | 112 | – |
| C[C@@H]1CN(c2cc(-n3ncc4ccc(-c5cnn6c5OCCC6)cc43)ccn2)C[C@H](C)N1C | 1460 | 7 | 7 | – | MRT [2]: 2.6 h; Vd [5]: 1.4 L/kg; clearance [6]: 8.7 mL/min/kg |
| COc1cccc(F)c1-c1cc2c(cn1)cnn2-c1cccc(N2CCOCC2)n1 | 34 | 18 | 92 | 12 | – |
| COc1cccc(F)c1-c1cc2c(cn1)cnn2-c1cccc(N2CCCC2=O)n1 | 213 | – | – | – | – |
| COc1cccc(F)c1-c1cc2c(cn1)cnn2-c1ccccc1 | 1050 | 10 | 10 | – | – |
| Cc1cccc(F)c1-c1cc2c(cn1)cnn2-c1cnn(C)c1 | 1090 | – | – | – | – |
| CNC1CCN(c2cccc(-n3ncc4cnc(-c5c(F)cccc5OC)cc43)n2)CC1 | 17 | 90 | 112 | 8.5 | – |
| Cc1cccc(F)c1-c1cc2c(cnn2-c2ccc(N3CCN(C)CC3)cc2)cc1C#N | 28 | – | 357 | 357 | half-life [17]: 2.2 h; Papp [11]: < 8 ×10⁻⁶ cm/s; Vd [5]: 18 L/kg; IC50 [16]: > 10000 nM; clearance [6]: 151 mL/min/kg |
| COc1ccncc1-c1ccc2cnn(-c3ccnc(N4CCOCC4)c3)c2c1 | 2200 | 4 | 4 | – | MRT [19]: 1.2 h; Vd [5]: 2.1 L/kg; clearance [6]: 31 mL/min/kg |

Molecules with a lower IC50 [1], results first:

| IC50 [1] [nM] | SMILES | Ratio IC50 [3] | Ratio IC50 [4] | Ratio IC50 [7] | further results |
| --- | --- | --- | --- | --- | --- |
| 15 | CN1CCN(c2cc(-c3n[nH]c4cnc(-c5cnn6c5CCC6)cc34)ccn2)CC1 | 32 | 45 | – | MRT [2]: 1.9 h; Vd [5]: 15 L/kg; clearance [6]: 130 mL/min/kg |
| 1.1 | COc1cccc(F)c1-c1cc2c(cn1)cnn2-c1cccc(N2CC3CCC(C2)N3C)n1 | 1450 | 8960 | 61 | clearance [8]: 19 mL/min/kg; bioavailability [9]: 67%; CL free [10]: 1197 mL/min/kg; Papp [11]: 26 ×10⁻⁶ cm/s; fIC50 [12]: 0.3 µM; half-life [13]: 2.1 h; Vd [14]: 2.3 L/kg; Vdu [15]: 143 L/kg; IC50 [16]: 4000 nM |
| 3.8 | COc1cccc(F)c1-c1cc2c(cn1)cnn2-c1cccc(N2CCNCC2)n1 | 204 | 446 | 29 | – |
| 1.2 | COc1cccc(F)c1-c1cc2c(cn1)cnn2-c1cccc(N2CC[C@H](N(C)C)C2)n1 | 393 | 3070 | 281 | half-life [17]: 1.2 h; Papp [11]: 30 ×10⁻⁶ cm/s; Vd [5]: 0.3 L/kg; IC50 [16]: > 10000 nM; clearance [6]: 4.8 mL/min/kg |
| 1.9 | COc1cccc(F)c1-c1cc2c(cn1)cnn2-c1cccc(N2C[C@@H]3C[C@H]2CN3C)n1 | 599 | 5190 | 61 | clearance [8]: 4.2 mL/min/kg; bioavailability [9]: > 100%; CL free [10]: 2962 mL/min/kg; Papp [11]: 34 ×10⁻⁶ cm/s; fIC50 [12]: 1.1 µM; half-life [13]: 1.8 h; Vd [14]: 0.5 L/kg; IC50 [16]: 4300 nM |
| 2 | COc1cccc(F)c1-c1cc2c(cnn2-c2cccc(N3CCN(C)CC3)n2)cc1C#N | 130 | 1320 | 115 | half-life [17]: 3.1 h; Papp [11]: < 14 ×10⁻⁶ cm/s; CL free [18]: 19913 mL/min/kg; Vd [5]: 2.3 L/kg; IC50 [16]: > 10000 nM; clearance [6]: 12 mL/min/kg |
| 2.6 | COc1cccc(F)c1-c1cc2c(cn1)cnn2-c1cccc(N2CCN(C)CC2)n1 | 135 | 751 | 44 | half-life [17]: 2.3 h; Papp [11]: 28 ×10⁻⁶ cm/s; fIC50 [12]: 0.6 µM; CL free [18]: 2171 mL/min/kg; Vd [5]: 1.1 L/kg; IC50 [16]: 8000 nM; clearance [6]: 9.4 mL/min/kg |
| 9.1 | CN1CCN(c2cc(-c3n[nH]c4ccc(-c5cnn6c5CCC6)cc34)ccn2)CC1 | 1110 | 205 | – | MRT [2]: 1 h; Vd [5]: 7.1 L/kg; clearance [6]: 117 mL/min/kg |
| 6.7 | COc1cccc(F)c1-c1cc2c(cn1)cnn2-c1ccnc(N2CCN(C)CC2)n1 | 125 | 1480 | 10 | – |
| 13 | COc1cccc(F)c1-c1cc2c(cn1)cnn2-c1cccc(N2CC3(CCCNC3)C2)n1 | 177 | 792 | 45 | – |
| 11 | CNC(=O)N1CCN(c2cccc(-n3ncc4cnc(-c5c(F)cccc5OC)cc43)n2)CC1 | 32 | 311 | 30 | – |
| 1.8 | COc1cccc(F)c1-c1cc2c(cn1)cnn2-c1cc(Cl)cc(N2CCN(C)CC2)n1 | 134 | 347 | 597 | – |
